# Source: PubChem BioAssay
# Only some compounds are listed: those with a hit (about 1.3% of all), similar ones and a draw of the others.
# Xi reactivation – activators of X-chromosome reactivation in mouse fibroblasts; XiGFP mouse fibroblasts, % GFP-positive cells imaging, 3 d; cells co-treated with 5-aza-dC sensitizer; scaled so ellipticine positive control = 100%; activation, % at 7.58 µM; 360,000 tested, 0.055% active;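 active = mean normalized replicate activation at least 10% and every replicate at or above 10%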;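 note: 0% = median of on-plate neutral control wells and 100% = ellipticine 6 µM median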
#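 Schedule: 3 d treatment, 15 min room-temperature fixation; system: 68-5-11 XiGFP fibroblast line; buffer or medium: DMEM plus 5-aza-dC sensitizer; control set: ellipticine 6 µM positive control; compound: one concentration, pinned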
# aDG glyco up – alpha-DG glycosylation activation | Pro5-aDG cells, alpha-DG glycosylation AlphaScreen (IIH6); 0% Pro5, 100% B10-LARGE cell signal | AID 624168 | 360,000 tested, 0.22% active | activation, % at 10 µM;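 active = activation of at least 8% versus controls, or a plate z-score of at least 8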;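 note: Pro5 are CHO cells carrying HIG-tagged alpha-DG that lacks glycosylation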
# TPT1 inhibitor – blocks Candida albicans tRNA 2'-phosphotransferase; recombinant caTPT1, FP RNA substrate dephosphorylation; 300,000 tested, 0.81% active; inhibition, % at 5 µM;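 active = inhibition above the mean of all tested compounds plus 3 SD, set per screening campaign, cut at about 24% in these data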;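 note: plate controls were DMSO alone for no effect and ferristatin control at 100 nM for full effect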
# CSN inh – inhibitors of human CSN-mediated cullin deneddylation; inhibition, % at 12.5 µM; Q92905; Purified CSN, SCF-Nedd8-OG deneddylation, fluorescence polarization; 360,000 tested, 0.38% active;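 active = pattern-corrected inhibition above about 35%, with an unprinted fluorescence ratio check between 0.5 and 1.5, limit read from the data, passing the limit was not always enough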;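 note: 0% = enzyme with substrate and 100% = substrate without enzyme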
#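 Material: human Csn5 produced in HEK293T cells; Input: enzyme 0.24 nM; Reagent: SCFSkp2-Nedd8OG substrate at 10 nM final; Dosing: 12.5 µM compound; Incubation: 90 min reaction at room temperature; Detection: fluorescence polarization of the substrate; Evaluation: % inhibition of substrate cleavage by Csn5; Control set: substrate-only high control, full reaction low control.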
# Rpn11 inh – Rpn11 (human) deubiquitinase inhibition; O00487; human 26S proteasome, Ub4-pepOG fluorescence polarization; 20S core pre-blocked with epoxomicin; inhibition, % at 20 µM; 360,000 tested, 0.59% active; AID 588493;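 active = inhibition at 20 µM, scaled to each plate's controls, above about 33%, limit read from the data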
# HNF4A DNA FP – change in binding of human HNF4 alpha to DNA | AID 1224865 | 360,000 tested, 0.3% active | activity change, % at 10 µM | P41235 | HNF4a-FITC DNA binding, fluorescence polarization, 1 h; in the data active = activity change above about 30%, passing the limit was not always enough
# Target sequence (P41235 whole entry, looked up): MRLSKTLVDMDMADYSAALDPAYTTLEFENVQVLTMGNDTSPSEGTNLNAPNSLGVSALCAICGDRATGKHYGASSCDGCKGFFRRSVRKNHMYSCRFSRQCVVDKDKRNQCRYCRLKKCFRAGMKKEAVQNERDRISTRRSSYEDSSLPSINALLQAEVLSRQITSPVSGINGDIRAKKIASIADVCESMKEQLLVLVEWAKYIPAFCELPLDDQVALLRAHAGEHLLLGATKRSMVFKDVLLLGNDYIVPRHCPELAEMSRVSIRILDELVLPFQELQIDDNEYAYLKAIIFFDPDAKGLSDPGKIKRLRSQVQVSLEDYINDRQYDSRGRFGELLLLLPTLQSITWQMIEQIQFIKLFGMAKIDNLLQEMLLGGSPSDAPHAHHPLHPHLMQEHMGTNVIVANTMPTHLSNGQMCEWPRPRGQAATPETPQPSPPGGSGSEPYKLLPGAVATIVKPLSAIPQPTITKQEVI
# Numbers without * were called inactive; . = no result given.
SMILES,Xi reactivation,aDG glyco up,TPT1 inhibitor,CSN inh,Rpn11 inh,HNF4A DNA FP
Cc1cccc(C)c1NC(=O)C(c1ccnc2ccccc12)n1c(=O)c(-c2ccco2)nc2ccccc21 (stereo unspecified),0,0,.,21,.,44*
CC(C)CCNc1nnnc2c1sc1nc(N3CCOCC3)c3c(c12)CC(C)(C)SC3,.,0,3,60*,3,-1
COCCCn1c(=O)/c(=C\c2ccc(OC(F)F)c(OC)c2)s/c1=C(/C#N)C(N)=O,0,0,8,68,.,51*
CN1CCN(c2nc(-c3cccc([N+](=O)[O-])c3)nc3ccccc23)CC1,0,0,-2,44*,2,-2
COc1ccc2c3c(n(C)c2c1)[C@H](CO)N(S(C)(=O)=O)CC31CN(C(=O)C2CCC2)C1,0,.,.,.,.,.
S=c1[nH]nc(-c2ccco2)n1/N=C/C=C/c1ccco1,0,0,0,38*,0,-16
Cc1ccc(CNC(=O)c2nnn(CC(=O)Nc3cccc(C)c3C)c2N)cc1,0,0,-1,36*,16,-3
CCCN(CCC)S(=O)(=O)c1ccc(C(=O)Nc2nnc(-c3cc(OC)cc(OC)c3)o2)cc1,.,5.5*,-5,-3,22,0
C[C@H]1CN([C@@H](C)CO)C(=O)c2cccc(NS(C)(=O)=O)c2O[C@@H]1CN(C)Cc1ccc(Cl)c(Cl)c1,0,.,.,.,.,.
Cc1noc(C)c1S(=O)(=O)Nc1ccc2c(c1)C(=O)N([C@@H](C)CO)C[C@@H](C)[C@H](CN(C)Cc1ccccc1)O2,-1,.,.,.,.,.
O=C(O)c1cc(O)c2c(c1)[C@H]([C@H]1c3cc(C(=O)O)cc(O)c3C(=O)c3c(O[C@@H]4O[C@H](CO)[C@@H](O)[C@H](O)[C@H]4O)cccc31)c1cccc(OC3O[C@H](CO)[C@@H](O)[C@H](O)[C@H]3O)c1C2=O (stereo partly specified),0,0,75*,-1,21,-90
O=C(Nc1cccc(-c2nc3ncccc3o2)c1)c1sc2ccccc2c1Cl,.,0,8,1,18,43*
O=C(C[C@H]1C[C@@H]2c3cc(NC(=O)Nc4ccc(F)cc4)ccc3O[C@@H]2[C@@H](CO)O1)NC1CCCC1,0,.,.,.,.,.
Cc1noc(C)c1S(=O)(=O)N(C)C[C@@H]1Oc2c(NC(=O)c3nc4ccccc4s3)cccc2C(=O)N([C@@H](C)CO)C[C@@H]1C,-1,.,.,.,.,.
C[C@@H]1CN([C@H](C)CO)C(=O)Cc2cc(NS(=O)(=O)c3cn(C)cn3)ccc2O[C@@H]1CN(C)Cc1ccncc1,-1,.,.,.,.,.
Cc1ccnc(NC(=O)c2ccc([N+](=O)[O-])s2)c1,0,8.4*,-4,0,-7,3
Cc1cccc(NC(=O)c2ccc([N+](=O)[O-])s2)n1,0,7.2*,0,1,-8,0
C[C@H](CO)N1C[C@H](C)[C@H](CN(C)C(=O)Nc2ccccc2)Oc2ccc(N(C)C)cc2CC1=O,-1,.,.,.,.,.
CCNC(=O)C1CC(=O)N(c2ccc(OCC)cc2)C1 (stereo unspecified),.,0,-5,-2,-4,3
CCCC(NC(=O)Cc1c(C)c2cc3c(C)c(C)oc3c(C)c2oc1=O)C(=O)N[C@@H](Cc1ccccc1)C(=O)O (stereo partly specified),.,0,1,33,76*,-20
CN(C)C(=O)c1cccc(-c2ccc3c(c2)[C@@H]2[C@@H](CCN2C(=O)Nc2ccc(F)cc2)[C@H](CO)N3C)c1,0,.,.,.,.,.
O=C(Nc1ccc(OCC(=O)N2CCOCC2)cc1)c1cncc(Br)c1,0,0,0,80*,-8,0
Cc1[nH]c2ccccc2c1/C=N/Nc1nc2ccccc2[nH]1,17*,0,4,-3,17,-1
O=C(N/N=C/c1ccc2c(c1)OCO2)c1cc(-c2ccco2)nc2ccccc12,0,0,.,43*,-10,-13
O=C(Nc1cccc(S(=O)(=O)NC2=NCCCCC2)c1)c1cc(-c2ccncc2)nc2ccccc12,0,0,7,9,0,-1
SMILES,Xi reactivation,aDG glyco up,TPT1 inhibitor,CSN inh,Rpn11 inh,HNF4A DNA FP
Cc1sc(NC(=O)Cc2ccc3c(c2)OCO3)nc1-c1ccc2c(c1)CCN2C(=O)c1ccc(F)cc1,.,0,3,-1,0,1
CC(=O)Nc1cc(-c2cccc(C(=O)NCCN(C)C)c2)cn2c(-c3ccc(F)c(Cl)c3)cnc12,0,0,.,82*,20,6
FC(F)(F)c1ccc(N2CCOCC2)c(Nc2nc3ccccc3n3cnnc23)c1,.,0,0,5,2,30*
CCS(=O)(=O)Nc1ccc2c(c1)C(=O)N(C)C[C@@H](OC)[C@@H](C)CN(Cc1nccs1)[C@H](C)CO2,0,.,.,.,.,.
Cc1cc2cc(C(c3nnnn3C(C)(C)C)N(Cc3ccco3)CC3CCCO3)c(=O)[nH]c2cc1C (stereo unspecified),.,1,2,7,17,43*
C[C@@H]1CN([C@H](C)CO)C(=O)c2cc(NC(=O)Cc3ccccc3)ccc2O[C@@H]1CN(C)C(=O)Nc1ccc2c(c1)OCO2,0,.,.,.,.,.
CCOC(=O)C(C)Sc1ncc(-c2ccc(Cl)cc2)cn1 (stereo unspecified),.,0,-3,2,-14,73*
CCCNC(=O)N1C[C@H](C)[C@@H](OC)CN(C)C(=O)c2cc(NC(=O)C3CCC3)ccc2OC[C@@H]1C,0,.,.,.,.,.
COc1cnc(-c2ccccn2)nc1NC(C)C,1,7.1*,2,-16,-1,6
Fc1ccc(CN2CCN(c3ncccn3)CC2)cc1,.,0,1,37*,-8,1
O=C(c1[nH]c(C(F)(F)F)nc1-c1ccccc1)N1CCCN(Cc2ccc(F)cc2)CC1,1,0,.,76*,-1,12
CCC(=O)N1[C@@H]2Cn3c(ccc(-c4ccncc4)c3=O)[C@H]1[C@@H](C(=O)N1CCc3ccccc3C1)[C@@H]2CO,0,.,.,.,.,.
Cc1cc(NC(=O)/C(C#N)=C\c2ccc(-c3ccc(SC(F)F)cc3)o2)n(-c2ccccc2)n1,0,0,.,81*,.,163
Cc1ccc(C)c(S(=O)(=O)N2CCCC2CNC(=O)C(=O)NCc2ccccc2C)c1 (stereo unspecified),0,0,1,4,-5,1
Cc1ccc(NC(=O)CN2C(=O)NC(C)(C)C2=O)cc1S(=O)(=O)N1CCCCCC1,0,0,.,0,2,33*
CCN(CC)S(=O)(=O)c1cccc(C(=O)N/N=C/c2ccc(O)c(O)c2O)c1,1,0,10,-12,5,3
Cc1cccc(N=Cc2c(O)cc(C)oc2=O)c1,0,0,-3,4,3,0
C[C@@H]1CN([C@H](C)CO)C(=O)c2cc(NC(=O)Nc3cccc4ccccc34)ccc2O[C@@H](C)CCCCO[C@H]1CN(C)Cc1ccncc1,3,.,.,.,.,.
COc1ccccc1Nc1nn2c(=O)c3ccc(C(=O)NCc4cccnc4)cc3nc2s1,.,0,-2,84*,-1,90*
N#CC1=C(N)Oc2cc(N)ccc2C1c1ccsc1 (stereo unspecified),0,0,2,-3,4,4
